RTF Ca sens inh = cardiac RTF calcium sensitivity inhibitors, primary screen, biochemical, IANBD-TnC fluorescence, EC70 calcium | inhibition, % at 7.15 µM | IANBD-labeled cardiac RTF, Ca2+ fluorescence | 340,000 compounds, 0.12% hits | AID 493244, 2011 | Troponin I, cardiac muscle (Homo sapiens) + Troponin T, cardiac muscle (Homo sapiens) + …;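 active means inhibition above the mean inhibition of all tested compounds plus 3 SD, cut at about 17% in these data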;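 further: assay run at fixed EC70 calcium of 1.6 mM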
CRFR2-BP antag = antagonists of CRF-BP/CRF-R2 complex, primary screen, cell-based, HEK293, calcium dye fluorescence, uHTS | CRF-induced calcium fluorescence | inhibition, % at 11.8 µM | 350,000 compounds, 0.59% hits;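 active means inhibition of the ligand-induced calcium signal above about 50% at the single tested concentration, limit read from the data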
Tn7 DDE FP = inhibitors of Tn7 peptide binding to fibrin DD(E), primary screen, biochemical, fluorescence polarization, human fibrin, Tn7 probe | inhibition, % at 8.3 µM | Fibrinogen beta chain (Homo sapiens), P02675 | FP displacement of FITC-Tn7 peptide from fibrin DD(E); 0% = median of compound wells per plate | 370,000 compounds, 0.13% hits;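 active means inhibition above the mean of compounds falling within the control limits plus 3 SD of them, cut at about 14% in these data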
Target sequence (P02675 whole entry, looked up): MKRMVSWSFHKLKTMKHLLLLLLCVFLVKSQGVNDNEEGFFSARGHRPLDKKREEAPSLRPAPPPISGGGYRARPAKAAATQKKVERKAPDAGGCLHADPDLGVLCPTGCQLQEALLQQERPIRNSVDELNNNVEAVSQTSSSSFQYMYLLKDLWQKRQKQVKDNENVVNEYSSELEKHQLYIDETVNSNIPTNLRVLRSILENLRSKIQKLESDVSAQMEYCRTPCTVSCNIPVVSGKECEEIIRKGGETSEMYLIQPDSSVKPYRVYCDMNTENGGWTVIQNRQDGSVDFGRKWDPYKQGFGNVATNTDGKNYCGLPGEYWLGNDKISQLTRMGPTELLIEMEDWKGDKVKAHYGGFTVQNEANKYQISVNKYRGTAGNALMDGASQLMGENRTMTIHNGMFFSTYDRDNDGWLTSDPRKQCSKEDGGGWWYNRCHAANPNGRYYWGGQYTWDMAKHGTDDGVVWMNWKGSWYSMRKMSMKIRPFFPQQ
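Assay system: Human clot-derived fibrin DD(E) complex | Buffer or medium: Tris/NaCl/CaCl2 buffer, pH 7.8 | Repeats: One replicate per compound | Benchmarks: Aha-Tn7 high control | Measure: % inhibition scaled between sample-field median and high-control FP | Schedule: 10 min plus 3 h, room temperature | Signal: Fluorescence polarization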
Tn6 DDE FP = inhibitors of Tn6 peptide binding to fibrin DD(E), primary screen, biochemical, fluorescence polarization, human fibrin, Tn6 probe; Fibrinogen beta chain (Homo sapiens), P02675; Fibrin DD(E) TRITC-Tn6 fluorescence polarization displacement; inhibition, % at 8.3 µM; 370,000 compounds, 0.21% hits; AID 720509, 2013;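 active means inhibition above a per-campaign cutoff: mean of compounds within control limits plus 3 SD, cut at about 15% in these data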
cardiac RTF act = cardiac RTF calcium sensitivity activators, primary screen, biochemical, IANBD-TnC fluorescence, EC20 calcium; Troponin I, cardiac muscle (Homo sapiens) + Troponin T, cardiac muscle (Homo sapiens) + …; IANBD-labeled TnC RTF fluorescence at EC20 calcium; 0% EC20 calcium, 100% full calcium; activation, % at 7.2 µM; 340,000 compounds, 0.24% hits; AID 493008, 2010;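 active means activation above the mean over all tested compounds plus 3 SD, cut at about 30% in these data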;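 further: rise in fluorescence read as greater calcium sensitivity of cardiac thin filaments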
CRFR2-BP ag = agonists of CRF-BP/CRF-R2 complex, primary screen, cell-based, HEK293, calcium dye fluorescence, uHTS; CRF-binding protein / CRF receptor 2 complex (human); calcium dye fluorescence (FLIPR); percent of saturating CRF peptide response; 350,000 compounds, 0.46% hits; AID 588473, 2011; activation, % at 13.2 µM;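 active means activation of at least 50%, plus an integration ratio under a set limit after plate pattern correction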
Numbers stand for hits; – = inactive; · = no result given. Shown are actives, neighbours in structure and some others; about 1.4% of the full set was active somewhere.

SMILES | RTF Ca sens inh | CRFR2-BP antag | Tn7 DDE FP | Tn6 DDE FP | cardiac RTF act | CRFR2-BP ag
O=C(Nc1cccc2ccccc12)N1CCN(c2ccccc2)CC1 | – | – | – | – | – | –
COc1ccc(-c2nnc(Nc3ccc(S(=O)(=O)Nc4nccs4)cc3)c3ccccc23)cc1 | – | 61 | – | – | – | –
CSc1cc(-c2ccccc2)n(C)c(=O)c1C#N | – | – | – | – | – | –
CC(=O)Nc1ccc(NC(=O)COC(=O)c2ccc(S(=O)(=O)NCc3ccco3)cc2)cc1 | – | – | – | – | – | –
O=C(NCCCc1ccccc1)OC1CCC12CCC(c1ccccc1)CC2 (stereo not given) | · | · | – | – | · | ·
O=C(COC(=O)c1ccc(S(=O)(=O)N2CCOCC2)cc1)NCc1ccccc1 | – | – | – | – | – | –
Cc1ccccc1NC1=NC(=S)N(c2ccccc2)C12CCCCC2 | – | 60.5 | – | – | – | –
CC(=O)c1ccc(NC(=O)C(C)OC(=O)c2ccc(Br)o2)cc1 (stereo not given) | – | 53.9 | – | – | – | –
CC(C)OC(=O)c1c(NS(=O)(=O)c2ccccc2)sc2c1CCCC2 | – | – | – | – | – | 76.4
CC(C)(C)NC(=O)C1CCC(CNc2c(N3CCCCC3)c(=O)c2=O)CC1 (stereo not given) | – | – | – | – | – | –
CC(C)C[C@H]1CN=C(Nc2ccccc2)N1CCc1cccc(F)c1 | – | – | · | · | – | 125
O=C1c2ccccc2-c2cccc(NS(=O)(=O)c3ccc(C(F)(F)F)cc3)c21 | – | – | – | – | – | 97
CC(C)(C)c1nc(CN2CCCCC2)cc(CN2CCCCC2)c1O | – | 81 | – | – | – | –
Cc1ccc2ccccc2c1C(O)c1ncc(-c2ccc(Cl)cc2)[nH]1 (stereo not given) | · | · | – | – | · | ·
CC[C@@H]1CCCCc2ccccc2[C@H](C(=O)C[C@H](O)CC(C)=O)OC1=O | – | 51 | – | – | – | –
NC(=O)c1cccc(Nc2nc(C(N)COCc3ccccc3)cs2)n1 (stereo not given) | · | · | – | – | · | ·
Cc1cc2ncc(S(=O)(=O)c3ccccc3)c(N)n2n1 | – | – | – | – | – | –
CCCCCCOc1ccc(N2C(=O)CC(N3CCN(C(=O)c4ccco4)CC3)C2=O)cc1 (stereo not given) | – | – | – | – | – | –
Cc1c(N2C(=O)c3ccccc3C2=O)c(=O)n(-c2ccccc2)n1C | – | – | – | – | – | –
CCOC(=O)C1CCN(c2nc3cc(OC)ccc3cc2C#N)CC1 | – | 57.1 | – | – | – | –
COc1ccccc1-n1cnnc1SCC(=O)NCc1cccs1 | – | 82 | – | – | – | –
O=C(Nc1cc(C(F)(F)F)ccc1Cl)C(Sc1cccc[n+]1[O-])c1ccccc1 (stereo not given) | – | – | – | – | – | 160
Cc1ccc2c(c1)[nH]c1c(=O)n(Cc3ccco3)cnc12 | – | – | – | – | – | 84
Cc1cccc(NC(=O)c2ccccc2O)c1C | – | – | – | – | – | –
Cc1cccc(Cn2cc(CN3CC(N(C)CCCOC(=O)c4cc(C)cc(C)c4)CS3(=O)=O)nn2)c1 (stereo not given) | · | · | – | – | · | ·
SMILES | RTF Ca sens inh | CRFR2-BP antag | Tn7 DDE FP | Tn6 DDE FP | cardiac RTF act | CRFR2-BP ag
O=C(NCc1ccc(OC(F)(F)F)cc1)c1cccc2c1C(=O)c1ccc(N3CCC(Cc4ccccc4)CC3)cc1S2(=O)=O | – | – | – | – | – | 63
O=C(NCCCO)C(=O)c1c(-c2ccccc2)cc2ccccn12 | – | – | – | – | – | –
CC(=O)Oc1ccc(N2C(=O)c3cccc4c([N+](=O)[O-])ccc(c34)C2=O)cc1 | – | 74.7 | – | – | – | –
CNC(=O)[C@@H]1CC=C[C@@H]2CCN(c3ccccc3)C(=O)[C@@H]21 | · | · | – | – | · | ·
COc1ccc(Cl)cc1C(=O)NNC(=S)NC(=O)c1ccc(F)c(F)c1 | – | 62 | · | · | – | 142
Cc1cc(C(F)(F)F)n(-c2nc(C(=O)N/N=C/c3ccc(F)cc3)cs2)n1 | – | 71 | – | – | – | –
CCOc1ccc(NC(=S)N(Cc2ccc(N(C)C)cc2)Cc2ccco2)cc1 | – | 77 | · | · | – | –
O=C(CSc1nnc(SCc2cccc3ccccc23)s1)c1ccc(F)cc1 | · | · | – | – | · | ·
COCc1ccc(C(=O)N2CCCC(N(C)CCc3ccccc3)C2)s1 (stereo not given) | · | – | – | – | · | –
O=C(NCCN1CCC(n2c(=O)[nH]c3ccccc32)CC1)c1ccncc1 | · | · | – | – | · | ·
COc1cc(N2CCCC2)c(OC)cc1/C=C(/C#N)c1ccc(Br)cc1 | – | – | – | – | 30 | –
N#Cc1c(Cl)nsc1NC(=O)c1ccccc1 | – | 55.9 | – | – | – | –
CCCn1c(=O)c2c(nc3n2CC(C)CN3Cc2ccccc2)n(C)c1=O (stereo not given) | – | – | – | – | – | –
Cc1ccc(NC(=O)CN2C(=O)NC(C)(C3CC3)C2=O)c(C)c1 (stereo not given) | – | – | – | – | – | –
Cc1ccc2cccc(S(=O)(=O)N3CCCc4ccccc43)c2n1 | – | – | – | – | – | 88
C=CCNC(=O)N1CCN(Cc2nc3ccccc3c(=O)[nH]2)CC1 | · | · | – | – | · | ·
CCOC(=O)C1=CCN(S(=O)(=O)c2ccccc2C)C1c1cccc(F)c1 (stereo not given) | · | · | – | – | · | ·
CCCCCC(=O)NNC(=O)c1ccc(F)cc1 | – | 53 | – | – | – | –
CCOc1ccc(N(CC(=O)NC2CCC(C)CC2)S(=O)(=O)c2c(C)noc2C)cc1 (stereo not given) | – | 62 | – | – | – | –
O=C1Nc2ccccc2S/C1=C/c1cccs1 | – | – | – | – | – | –

Source: PubChem BioAssay (several laboratories)
